Data as given in the array DNA melting data of Ke et al. (doi:10.1101/2024.01.08.574731).

Key:
[1] = folding enthalpy; higher = less favourable; fluorescence melt of hairpins on a sequencing array, two-state fit; details: sodium 0.088 M
Summary of the method: (§1)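 Two-state fits, bootstrapped, provided melting temperature and folding enthalpy from Cy3 fluorescence normalised to pre-quench Cy3 and to control constructs. Library hairpins with annealed Cy3 and quencher oligos were imaged on a sequenced MiSeq flow cell in 50 mM Na-HEPES pH 8.0, 25 mM NaCl, at 2.5 °C intervals up to 60 °C. Four replicates were combined with inverse-variance weighting. A 9.35 °C upward shift was applied to fitted temperatures to match UV melts.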

[2] = melting temperature; fluorescence melt of hairpins on a sequencing array, two-state fit, raised by 9.35 °C to match UV melts; details: sodium 0.088 M
Summary of the method: as §1

Sequence	folding enthalpy [1] [kcal/mol]	Tm [2] [°C]
GCGATCGAAAGATACGC ((((((....))).)))	-25.5	50.1
GATCTCAGACGAGATC ((((((....))))))	-36.9	51.2
GACCGCCGAAAGGCAGTC (((.(((....))).)))	-20.9	54.3
GACGGGGCGAAAGCCGTC (((..(((....))))))	-15.6	55.2
GACCCACGAAAGTGCGTC (((.(((....))).)))	-26.1	46.7
GATCCACGCATGGATC ((((((....))))))	-32.1	52.8
GGAGTCGAAAGACAATCC ((((((....)))..)))	-15.4	32.5
GCCAAAGGAAACTCTGGC ((((.((....)).))))	-32.6	35.4
GTACATCGAAAGATCTAC (((.(((....))).)))	-10.2	25.1
GATCGAACAGTCGATC ((((((....))))))	-31.4	47.7
GATCCACGTTGGATC ((((((...))))))	-29.7	50.6
GAGACCACGAAAGTGCTC (((..(((....))))))	-9.82	27.7
GATCCATAGGTGGATC ((((((....))))))	-36	52
GATCCATGATTGGATC ((((((....))))))	-38.4	51.9
GACCTCCGAAAGGAAGTC (((.(((....))).)))	-26.1	44.7
GGAGGGCGAAAGCCTCC (((.(((....))))))	-18.7	61.9
GATCATGATAATGATC ((((((....))))))	-48.7	55.4
GCTCGAGGAAACTCAAGC (((.(((....))).)))	-30.7	37.7
GATCCGATGACGGATC ((((((....))))))	-35.4	58.2
GGACCAGGAAACTAGTCC ((((.((....)).))))	-26.9	36.4
GAGGACCGAAAGGTGCTC (((.(((....))).)))	-32.2	60.4
GCTGGGCGAAAGCGCCGC ((.(.((....)).).))	-18.2	47.4
GTTTCAGGAAACCGAAAC (((((.(....).)))))	-30	37.4
GATCTAATCATAGATC ((((((....))))))	-34.8	38.6

Sequence	folding enthalpy [1] [kcal/mol]	Tm [2] [°C]
GATCCGACTCCGGATC ((((((....))))))	-44.3	55.1
GGCCCTCGAAAGAGTGCC (((.(((....))).)))	-44.1	53.3
GATCGGATGCCGATC ((((((...))))))	-19	63
GCATTCGAAAGAAGCTGC ((((((....)))..)))	-23.5	40.8
GCCGTCGAAAGACGCGGC ((((((....)))..)))	-15	61.3
GATCGGGCCGCCGATC ((((((....))))))	-37.2	59.1
GATCCTGGCGAGGATC ((((((....))))))	-48.3	54.6
GTATCGGGAAACTGATGC (.(((.(....).))).)	-29.6	33.1
GACGGCGAAAGCCCGGTC ((((((....)))..)))	-13.2	48.1
GTCTTGGGAAACCAGGAC (((.(((....))).)))	-30.3	47.2
GAGGACCGAAAGGTACTC (((.(((....))).)))	-33.4	64.9
GCCCGTCGAAAGACTGGC (((.(((....))).)))	-48.7	55.4
GGCCCGCGAAAGCGTGCC (((.(((....))).)))	-26.5	67.3
GGGCCTGGAAACAGGCTC (.(((((....))))).)	-15.9	61.6
CGAGCGCGGAAACGCTCG (((..(((....))))))	-29.8	68.5
GGGCACGAAAGTGAACCC ((((((....)))..)))	-16.6	51.7
GCGGTCACGAAAGTGCGC (((..(((....))))))	-29.4	52.1
GCCTAGCGAAAGCTCAGC ((..(((....)))..))	-14.6	34.7
GTTGTGCGAAAGCAAAAC (((.(((....))).)))	-24	48.7
GCGGGGCGAAAGCACTGC ((.(.((....)).).))	-24.7	65.5
GTGGCCGAAAGGCTCAC ((((((....))).)))	-16.2	54.9
CGAACGGAAACGTTCTCG ((((((....)))..)))	-11.2	36.8
GACTCCGAAAGGATGTC ((((((....))).)))	-30.7	51
GACTGCGGAAACGTAGTC ((((.((....)).))))	-39.6	52.6

Sequence	folding enthalpy [1] [kcal/mol]	Tm [2] [°C]
GCTATCGGAAACGACAGC (((.(((....))).)))	-30.9	43.8
GCGTATAGACGC ((((....))))	-24.6	50.3
GCTATCGAAAGATTAGC ((((((....))).)))	-26.1	42.7
GCGGTCGAAAGACGACGC ((((((....)))..)))	-37.4	53.8
GTCGTACGAAAGTATGAC (((.(((....))).)))	-41.9	54.3
CGTCAGCGGAAACGCACG (((..(((....))))))	-15.4	40.6
GATCCAGCTATGGATC ((((((....))))))	-33.5	58.8
GATCAACATCTTGATC ((((((....))))))	-28.1	41.5
GCTGTGCGAAAGCTAAGC (((..((....))..)))	-21.4	53.1
GTCCATGGAAACACGGAC ((((.((....)).))))	-25	42.1
GAATTGGGAAACCAATCC (.(((((....))))).)	-14.6	29.8
GCGGCCGCCGC ((((...))))	-19.9	55.1
GCGTGGCGAAAGCCGGGC ((..(((....)))..))	-27	64.7
TGATTGAAAAATCA (((((....)))))	-10.1	27.4
GGGATTGGAAACAATTCC ((.((((....)))).))	-34	46.5
GATCGTAGCAACGATC ((((((....))))))	-38.6	54.7
GCGAACGATCGC ((((....))))	-21.1	41.1
CGCGGACAATTCCGCG ((((((....))))))	-30.5	62.2
GCGAAGTGTCGC ((((....))))	-13.9	49.6
GCTAACGAAAGTTCTAGC ((((((....)))..)))	-11.4	28.8
GATCCGTACACGGATC ((((((....))))))	-43.2	61.2
GATCTCATGAGAGATC ((((((....))))))	-32	54.2
